Experimental data as given in ChEMBL document CHEMBL3352386, “Development of chiral praziquantel analogues as potential drug candidates with activity to juvenile Schistosoma japonicum” (2014).

How the values were obtained:
Schistosoma japonicum [1] = assay: Antischistosomal activity against juvenile Schistosoma japonicum assessed as worm survival at 50 uM after 48 hrs (reference value: 100%); assay type: functional
How it was run: (§1)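 Nine juvenile S. japonicum worms recovered 17 days post-infection from female ICR Kunming mice, in duplicate dishes of bicarbonate-buffered DMEM with 20% newborn calf serum plus penicillin, streptomycin and amphotericin B. Compound diluted from DMSO stock. Held at 37 °C, 5% CO2, with daily stereomicroscope scoring. Survival% = surviving/total worms × 100.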

Schistosoma japonicum [2] = assay: Antischistosomal activity against adult Schistosoma japonicum assessed as worm survival at 50 uM after 24 hrs (reference value: 100%); assay type: functional
How it was run: (§2)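 Five adult male S. japonicum worms recovered 6 weeks post-infection from female ICR Kunming mice, in duplicate dishes of bicarbonate-buffered DMEM with 20% newborn calf serum, penicillin, streptomycin and amphotericin B. Compound diluted from DMSO stock; DMSO control. Kept at 37 °C, 5% CO2, observed daily by stereomicroscope. Survival% = surviving/total worms × 100.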

Schistosoma japonicum [3] = assay: Antischistosomal activity against juvenile Schistosoma japonicum assessed as vitality reduction at 50 uM after 24 hrs (reference value: 0%); assay type: functional
Schistosoma japonicum [4] = assay: Antischistosomal activity against adult Schistosoma japonicum assessed as vitality reduction at 80 uM after 48 hrs (reference value: 0%); assay type: functional
Schistosoma japonicum [5] = assay: Antischistosomal activity against adult Schistosoma japonicum assessed as worm survival at 100 uM after 72 hrs (reference value: 100%); assay type: functional; how it was run: as §2
Schistosoma japonicum [6] = assay: Antischistosomal activity against adult Schistosoma japonicum assessed as vitality reduction at 100 uM after 72 hrs (reference value: 0%); assay type: functional
Schistosoma japonicum [7] = assay: Antischistosomal activity against adult Schistosoma japonicum assessed as worm survival at 100 uM after 48 hrs (reference value: 100%); assay type: functional; how it was run: as §2
Schistosoma japonicum [8] = assay: Antischistosomal activity against adult Schistosoma japonicum assessed as vitality reduction at 100 uM after 24 hrs (reference value: 0%); assay type: functional
Schistosoma japonicum [9] = assay: Antischistosomal activity against adult Schistosoma japonicum assessed as vitality reduction at 100 uM after 48 hrs (reference value: 0%); assay type: functional
Schistosoma japonicum [10] = assay: Antischistosomal activity against juvenile Schistosoma japonicum infected in ICR Kunming mouse assessed as worm reduction at 200 mg/kg, po for 5 days beginning on day 14 after infection (reference value: 0%)
Schistosoma japonicum [11] = assay: Antischistosomal activity against juvenile Schistosoma japonicum assessed as vitality reduction at 50 uM after 48 hrs (reference value: 0%); assay type: functional
Schistosoma japonicum [12] = assay: Antischistosomal activity against adult Schistosoma japonicum assessed as vitality reduction at 50 uM after 72 hrs (reference value: 0%); assay type: functional
Schistosoma japonicum [13] = assay: Antischistosomal activity against adult Schistosoma japonicum assessed as worm survival at 80 uM after 72 hrs (reference value: 100%); assay type: functional; how it was run: as §2
Schistosoma japonicum [14] = assay: Antischistosomal activity against adult Schistosoma japonicum assessed as vitality reduction at 80 uM after 72 hrs (reference value: 0%); assay type: functional
Schistosoma japonicum [15] = assay: Antischistosomal activity against juvenile Schistosoma japonicum assessed as worm survival at 50 uM after 24 hrs (reference value: 100%); assay type: functional; how it was run: as §1
Schistosoma japonicum [16] = assay: Antischistosomal activity against adult Schistosoma japonicum assessed as worm survival at 50 uM after 48 hrs (reference value: 100%); assay type: functional; how it was run: as §2
Schistosoma japonicum [17] = assay: Antischistosomal activity against juvenile Schistosoma japonicum assessed as worm survival at 50 uM after 72 hrs (reference value: 100%); assay type: functional; how it was run: as §1
Schistosoma japonicum [18] = assay: Antischistosomal activity against adult Schistosoma japonicum assessed as worm survival at 80 uM after 24 hrs (reference value: 100%); assay type: functional; how it was run: as §2
Schistosoma japonicum [19] = assay: Antischistosomal activity against adult Schistosoma japonicum assessed as worm survival at 80 uM after 48 hrs (reference value: 100%); assay type: functional; how it was run: as §2
Schistosoma japonicum [20] = assay: Antischistosomal activity against adult Schistosoma japonicum assessed as vitality reduction at 50 uM after 48 hrs (reference value: 0%); assay type: functional
Schistosoma japonicum [21] = assay: Antischistosomal activity against adult Schistosoma japonicum assessed as vitality reduction at 50 uM after 24 hrs (reference value: 0%); assay type: functional
Schistosoma japonicum [22] = assay: Antischistosomal activity against juvenile Schistosoma japonicum assessed as vitality reduction at 50 uM after 72 hrs (reference value: 0%); assay type: functional
Schistosoma japonicum [23] = assay: Antischistosomal activity against adult Schistosoma japonicum assessed as vitality reduction at 80 uM after 24 hrs (reference value: 0%); assay type: functional
Schistosoma japonicum [24] = assay: Antischistosomal activity against adult Schistosoma japonicum assessed as worm survival at 100 uM after 24 hrs (reference value: 100%); assay type: functional; how it was run: as §2
Schistosoma japonicum [25] = assay: Antischistosomal activity against adult Schistosoma japonicum assessed as worm survival at 50 uM after 72 hrs (reference value: 100%); assay type: functional; how it was run: as §2

Compound	survival at 50 µM (Schistosoma japonicum [1]) [%]	survival at 50 µM (Schistosoma japonicum [2]) [%]	inhibition at 50 µM (Schistosoma japonicum [3]) [%]	inhibition at 80 µM (Schistosoma japonicum [4]) [%]	survival at 100 µM (Schistosoma japonicum [5]) [%]	inhibition at 100 µM (Schistosoma japonicum [6]) [%]	survival at 100 µM (Schistosoma japonicum [7]) [%]	inhibition at 100 µM (Schistosoma japonicum [8]) [%]	inhibition at 100 µM (Schistosoma japonicum [9]) [%]	inhibition in vivo at 200 mg/kg (Schistosoma japonicum [10]) [%]	inhibition at 50 µM (Schistosoma japonicum [11]) [%]	inhibition at 50 µM (Schistosoma japonicum [12]) [%]	survival at 50 µM (Schistosoma japonicum [15]) [%]	survival at 50 µM (Schistosoma japonicum [16]) [%]	survival at 50 µM (Schistosoma japonicum [17]) [%]	inhibition at 50 µM (Schistosoma japonicum [20]) [%]	inhibition at 50 µM (Schistosoma japonicum [21]) [%]	inhibition at 50 µM (Schistosoma japonicum [22]) [%]	survival at 100 µM (Schistosoma japonicum [24]) [%]	survival at 50 µM (Schistosoma japonicum [25]) [%]	also measured
O=C1CCC(C(=O)N2CC(=O)N3CCc4ccccc4[C@@H]3C2)CC1	48.3	60	60.5	69.3	60	77.8	60	86.7	82.2	60	64.2	55.5	51.6	80	44.1	60	73.3	66.7	40	100	survival at 80 µM (Schistosoma japonicum [13]): 100%; inhibition at 80 µM (Schistosoma japonicum [14]): 60%; survival at 80 µM (Schistosoma japonicum [18]): 60%; survival at 80 µM (Schistosoma japonicum [19]): 100%; inhibition at 80 µM (Schistosoma japonicum [23]): 82%
O=C1CC(C(=O)N2CC(=O)N3CCc4ccccc4[C@H]3C2)C1	88.3	100	30.9		100	8.9	100	6.7	8.7	19	30.9	0	88.3	100	88.3	0	4.5	34.6	100	100	
O=C1CCC(C(=O)N2CC(=O)N3CCc4ccccc4C3C2)CC1 (racemic)	69.2	100	35.8	64.5	100	55.3	100	46.7	60	27.7	34.6	66.7	69.2	100	69.2	64.5	40	34.6	100	100	survival at 80 µM (Schistosoma japonicum [13]): 100%; inhibition at 80 µM (Schistosoma japonicum [14]): 66.7%; survival at 80 µM (Schistosoma japonicum [18]): 100%; survival at 80 µM (Schistosoma japonicum [19]): 100%; inhibition at 80 µM (Schistosoma japonicum [23]): 48.9%
O=C1CC(C(=O)N2CC(=O)N3CCc4ccccc4C3C2)C1 (racemic)	82.5	100	35.8		100	10	100	6.7	10	7.7	35.8	0	82.5	100	82.5	0	13.3	37	100	100	
O=C1CCC(C(=O)N2CC(=O)N3CCc4ccccc4[C@@H]3C2)C1 (stereo not given in full)	100	100	38.3		100	11.1	100	13.3	11.1	44.1	38.3	6.7	100	100	88.3	0	15.5	50.6	100	100	
O=C1CCC(C(=O)N2CC(=O)N3CCc4ccccc4[C@H]3C2)C1 (stereo not given in full)	100	100	45.7		100	15.3	100	16	15.5	24.6	45.7	0	100	100	85	0	4.5	53.1	100	100	
O=C1CCC(C(=O)N2CC(=O)N3CCc4ccccc4C3C2)C1 (racemic)	54.2	100	55.6	13.3	100	8.7	100	17.8	13.3	37.4	55.6	0	54.2	100	54.2	0	0	54.3	100	100	survival at 80 µM (Schistosoma japonicum [13]): 100%; inhibition at 80 µM (Schistosoma japonicum [14]): 0%; survival at 80 µM (Schistosoma japonicum [18]): 100%; survival at 80 µM (Schistosoma japonicum [19]): 100%; inhibition at 80 µM (Schistosoma japonicum [23]): 23.3%
O=C1CC(C(=O)N2CC(=O)N3CCc4ccccc4[C@@H]3C2)C1	100	100	32.1		100	22.7	100	24.5	22	41	37	15.3	100	100	100	15.5	17.8	38.3	100	100	
O=C(C1CCCCC1)N1CC(=O)N2CCc3ccccc3C2C1 (stereo not given) [PRAZIQUANTEL]										19.9											
O=C1CCC(C(=O)N2CC(=O)N3CCc4ccccc4[C@H]3C2)CC1	88.3	100	29.6		100	15.5	100	8.7	15.3	18	29.6	0	88.3	100	88.3	0	0	29.6	100	100	
